Results published in ChEMBL document CHEMBL1153346, “Structure-activity study of pentamidine analogues as antiprotozoal agents” (J Med Chem, 2009).
Calls of active or inactive are those of the source. The rule behind the calls is not given here.

Columns and labels:
[1] = tested on: Trypanosoma brucei rhodesiense; experiment: Antitrypanosomal activity against Trypanosoma brucei rhodesiense STIB900 trypomastigotes infected in NMRI mouse assessed as mouse survival at 5 mg/kg, ip administered from day 3 to day 6 postinfection; format: functional; settings: route intraperitoneal
Summary of the method: (§1)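 STIB900 acute mouse model. Dosing was intraperitoneal, daily for four days, in DMSO diluted with water to 10% final DMSO. An infected untreated control group was kept. Tail blood was checked for parasitemia to day 60, and deaths were recorded to give mean survival days. Mice surviving and aparasitemic at day 60 counted as cured.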

[2] = Selectivity index, ratio of IC50 for rat L6 cells to IC50 for Trypanosoma brucei rhodesiense STIB900 trypomastigotes; format: toxicity, cell-based; settings: read-out: Ratio IC50
Summary of the method: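 Ratio of L6 IC50 to STIB900 IC50. L6 cells: 4000/well in RPMI 1640 with 10% FBS, 70 h at 37 °C. Bloodstream forms: 2000/well in supplemented MEM with 15% horse serum, 70 h at 37 °C. Both read by Alamar blue fluorescence; IC50s from sigmoidal curves, two independent runs in duplicate.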

[3] = tested on: L6; experiment: Cytotoxicity against rat L6 cells after 70 hrs by alamar blue assay; format: cell-based; settings: L6, 70 h
Summary of the method: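 L6 rat myoblasts, 4000 per well, in RPMI 1640 with 2 mM L-glutamine, HEPES, NaHCO₃ and 10% FBS. Exposed to serial dilutions (DMSO ≤1%) for 70 h at 37 °C in humidified 5% CO₂. Resazurin then added for 2-3 h; fluorescence read at ex 536/em 588 nm. IC50 from sigmoidal curves; two independent runs in duplicate.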

[4] = tested on: Leishmania donovani; experiment: Antiprotozoal activity against Leishmania donovani MHOM/SD/62/1S-CL2D axenic amastigotes after 72 hrs; format: functional, organism-based
Summary of the method: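 L. donovani axenic amastigotes, adapted from promastigotes and grown in amastigote medium at 37 °C. 6 × 10⁴ parasites per well with 2-fold compound dilutions (DMSO ≤1%), incubated 72 h at 37 °C in humidified 5% CO₂. Growth read by tetrazolium (CellTiter) absorbance at 490 nm. IC50 from a four-parameter dose-response fit. Average of duplicate determinations.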

[5] = tested on: Plasmodium falciparum; experiment: Antiprotozoal activity after 48 hrs against chloroquine-resistant Plasmodium falciparum K1 infected erythrocytes by [3H]hypoxanthine uptake; format: functional, organism-based
Summary of the method: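 Erythrocytic stages in infected human red cells (hematocrit 1.25%, parasitemia 0.3%) in supplemented RPMI 1640 with Albumax II. Serial dilutions incubated at 37 °C in 93% N2/4% CO2/3% O2. [3H]-hypoxanthine (0.5 µCi/well) added at 48 h, then 24 h more. Incorporation counted by scintillation. IC50 from sigmoidal curves; two independent runs in duplicate.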

[6] = tested on: Trypanosoma brucei rhodesiense; experiment: Antitrypanosomal activity against Trypanosoma brucei rhodesiense STIB900 trypomastigotes infected in NMRI mouse assessed as survival and aparasitemic condition at 5 mg/kg, ip administered from day 3 to day 6 postinfection measured after 60 days postinfection; format: functional, organism-based; design: dose 5 mg/kg
Summary of the method: (§2)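 STIB900 acute mouse model with 4 mice per group. Compound in DMSO diluted with water to a final 10% DMSO, given intraperitoneally once daily for four days. An infected, untreated control group was included. Tail blood checked for parasitemia until day 60. Mice alive and aparasitemic at day 60 counted as cured; deaths recorded for mean survival time.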

[7] = Selectivity index, ratio of IC50 for rat L6 cells to IC50 for chloroquine-resistant Plasmodium falciparum K1; format: toxicity, cell-based; settings: read-out: Ratio IC50
Summary of the method: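 Ratio of L6 IC50 to K1 IC50. L6 cells: Alamar blue assay after 70 h, 37 °C. K1: [3H]-hypoxanthine incorporation in infected red cells over 48 + 24 h at 37 °C under low O2. IC50s from sigmoidal curves, two independent runs in duplicate.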

[8] = Selectivity index, ratio of IC50 for rat L6 cells to IC50 for Leishmania donovani MHOM/SD/62/1S-CL2D axenic amastigotes; format: toxicity, cell-based; settings: read-out: Ratio IC50
Summary of the method: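 Amastigotes: 6 × 10⁴ parasites/well with 2-fold dilutions, 72 h at 37 °C in 5% CO2. Growth read by tetrazolium CellTiter absorbance at 490 nm; IC50 from a four-parameter dose-response fit.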

[9] = tested on: Trypanosoma brucei rhodesiense; experiment: Antiprotozoal activity against Trypanosoma brucei rhodesiense STIB900 trypomastigotes after 70 hrs by alamar blue assay; format: functional, organism-based
Summary of the method: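 Bloodstream forms, 2000 per well, in MEM with Earle's salts plus 0.2 mM 2-mercaptoethanol, 1 mM pyruvate, 0.5 mM hypoxanthine and 15% heat-inactivated horse serum. Exposed to serial dilutions (DMSO ≤1%) for 70 h at 37 °C in 5% CO₂. Resazurin then added for a further 2-6 h. IC50 from sigmoidal curves; two independent runs in duplicate.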

[10] = tested on: Trypanosoma brucei rhodesiense; experiment: Antitrypanosomal activity against Trypanosoma brucei rhodesiense STIB900 trypomastigotes infected in NMRI mouse assessed as mouse survival at 10 mg/kg, ip administered from day 3 to day 6 postinfection; format: functional; settings: route intraperitoneal; summary of the method: as §1
[11] = tested on: Trypanosoma brucei rhodesiense; experiment: Antitrypanosomal activity against Trypanosoma brucei rhodesiense STIB900 trypomastigotes infected in NMRI mouse assessed as survival and aparasitemic condition at 10 mg/kg, ip administered from day 3 to day 6 postinfection measured after 60 days postinfection; format: functional, organism-based; design: dose 10 mg/kg; summary of the method: as §2
[12] = tested on: Trypanosoma brucei rhodesiense; experiment: Antitrypanosomal activity against Trypanosoma brucei rhodesiense STIB900 trypomastigotes infected in NMRI mouse assessed as mouse survival at 20 mg/kg, ip administered from day 3 to day 6 postinfection; format: functional; settings: route intraperitoneal; summary of the method: as §1
[13] = tested on: Trypanosoma brucei rhodesiense; experiment: Antitrypanosomal activity against Trypanosoma brucei rhodesiense STIB900 trypomastigotes infected in NMRI mouse assessed as mouse survival at 8 mg/kg, ip administered from day 3 to day 6 postinfection; format: functional; settings: route intraperitoneal
[14] = tested on: Trypanosoma brucei rhodesiense; experiment: Antitrypanosomal activity against Trypanosoma brucei rhodesiense STIB900 trypomastigotes infected in NMRI mouse assessed as survival and aparasitemic condition at 2 mg/kg, ip administered from day 3 to day 6 postinfection measured after 60 days postinfection; format: functional, organism-based; design: dose 2 mg/kg
[15] = tested on: Trypanosoma brucei rhodesiense; experiment: Antitrypanosomal activity against Trypanosoma brucei rhodesiense STIB900 trypomastigotes infected in NMRI mouse assessed as survival and aparasitemic condition at 8 mg/kg, ip administered from day 3 to day 6 postinfection measured after 60 days postinfection; format: functional, organism-based; design: dose 8 mg/kg
[16] = tested on: Trypanosoma brucei rhodesiense; experiment: Antitrypanosomal activity against Trypanosoma brucei rhodesiense STIB900 trypomastigotes infected in NMRI mouse assessed as mouse survival at 2 mg/kg, ip administered from day 3 to day 6 postinfection; format: functional; settings: route intraperitoneal
[17] = tested on: Trypanosoma brucei rhodesiense; experiment: Antitrypanosomal activity against Trypanosoma brucei rhodesiense STIB900 trypomastigotes infected in NMRI mouse assessed as mouse survival at 1 mg/kg, ip administered from day 3 to day 6 postinfection; format: functional; settings: route intraperitoneal
[18] = tested on: Trypanosoma brucei rhodesiense; experiment: Antitrypanosomal activity against Trypanosoma brucei rhodesiense STIB900 trypomastigotes infected in NMRI mouse assessed as survival and aparasitemic condition at 20 mg/kg, ip administered from day 3 to day 6 postinfection measured after 60 days postinfection; format: functional, organism-based; design: dose 20 mg/kg; summary of the method: as §2
[19] = tested on: Mus musculus; experiment: Toxicity in NMRI mouse infected with Trypanosoma brucei rhodesiense STIB900 trypomastigotes at 20 mg/kg, ip administered from day 3 to day 6 postinfection; format: organism-based; design: dose 20 mg/kg, route intraperitoneal; settings: in vivo

SMILES	Survival [1]	selectivity ratio [2]	IC50 [3]	IC50 [4]	IC50 [5]	Activity [6]	selectivity ratio [7]	selectivity ratio [8]	IC50 [9]	Survival [10]	Activity [11]	Survival [12]	Survival [13]	Activity [14]	Activity [15]	Survival [16]	Survival [17]	Activity [18]	Activity [19]
Cl.Cl.c1cc(C2=NCCN2)ccc1NCCCCCNc1ccc(C2=NCCN2)cc1	>60 days	34500	34.5 µM	0.254 µM	0.001 µM	Active	34500	136	0.001 µM										
COc1cc(C2=NCCN2)ccc1OCCCCOc1ccc(C2=NCCN2)cc1OC.Cl.Cl		> 2410	> 164 µM	38.9 µM	0.02 µM		> 8200	> 4	0.068 µM	18.3 days	inactive								
Cl.Cl.Cl.Cl.N=C(N)c1ccc(OCCCCOc2ccc(C(=N)N)cc2Cl)c(Cl)c1		260	10.9 µM	2.13 µM	0.019 µM		574	5	0.042 µM	22 days	inactive	>41.5 days							
Nc1nc(N)nc(Nc2ccc([As]3SCC(CO)S3)cc2)n1 (stereo unspecified) [MELARSOPROL]													>60 days	Active	Active	>60 days	>51.5 days		
Cl.Cl.Cl.Cl.N=C(N)c1ccc(OCCCOc2ccc(C(=N)N)cc2Cl)c(Cl)c1	>60 days	6200	24.8 µM	1.56 µM	0.019 µM	Active	1300	16	0.004 µM										
COc1cc(C2=NCCN2)ccc1OCCCCCOc1ccc(C2=NCCN2)cc1OC.Cl.Cl		> 3950	> 158 µM	36.3 µM	0.019 µM		> 8320	> 4	0.04 µM	>31.8 days	inactive								
Cl.Cl.N=C(N)c1ccc(OCCCOc2ccc(C(=N)N)cc2Br)c(Br)c1	13 days	337	6.4 µM	1.17 µM	0.016 µM	inactive	400	5	0.019 µM										
COc1cc(C(=N)N)ccc1OCCCCOc1ccc(C(=N)N)cc1OC.Cl.Cl		> 693	> 187 µM	38.1 µM	0.044 µM		> 4250	> 5	0.27 µM	17.5 days	inactive								
Cl.Cl.N=C(N)c1cccc(OCCCCOc2cccc(C(=N)N)c2)c1		286	16 µM	4.46 µM	0.021 µM		762	4	0.056 µM	20 days	inactive	>43 days							
CCOC(=O)c1cc(C(=N)NC(C)C)ccc1OCCCCCOc1ccc(C(=N)NC(C)C)cc1C(=O)OCC.Cl.Cl		> 2740	> 140 µM	55.9 µM	0.013 µM		> 10800	2	0.051 µM			5.5 days						inactive	Toxic
COc1cc(C(=N)N)ccc1OCCCCCOc1ccc(C(=N)N)cc1OC.Cl.Cl	26 days	16200	162 µM	24 µM	0.021 µM	inactive	7710	7	0.01 µM										
Cl.Cl.N=C(N)c1ccc(SCCCCCSc2ccc(C(=N)N)cc2)cc1	32.3 days	1560	7.8 µM	1.27 µM	0.019 µM	inactive	411	6	0.005 µM										
Cl.Cl.c1cc(C2=NCCN2)ccc1OCCCOc1ccc(C2=NCCN2)cc1		685	75.3 µM	2.88 µM	0.01 µM		7530	26	0.11 µM	22.8 days	inactive	>51 days							
CC(C)NC(=N)c1ccc(NCCCCCNc2ccc(C(=N)NC(C)C)cc2)cc1.Cl	18 days	2500	125 µM	5.75 µM	0.002 µM	inactive	62500	22	0.05 µM										
Cl.Cl.c1cc(C2=NCCN2)ccc1OCCCCOc1ccc(C2=NCCN2)cc1	7.8 days	257	62.7 µM	3.06 µM	0.031 µM	inactive	2020	20	0.244 µM			>41.5 days							
